Data on eight compounds can be found in ChEMBL document CHEMBL1133012, “QSAR based on biological microcalorimetry” (J Med Chem, 2000).

Each structure is given as a SMILES string.

For data set [1], the system named is Escherichia coli. In words: Normal diffusion coefficient in water for Escherichia coli. The data set is classed as ADME, organism-based. More on the design: unit not given here. An outline of the steps:
(§1)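 Partition coefficient by Taylor-Aris diffusion in the same cells as the screen. Cells from a liquid-nitrogen ampule were put in 25 mL 1/4 Ringer's solution; 15 mL of this was diluted with a further 24 mL 1/4 Ringer's. Water bath held at 298.15 K. Carrier pumped at least 10 min or to stable baseline before first injection. Retention time and half-height peak width taken from dispersion curve. At least two replicates per solute.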

A short description of data set [2]: Partition coefficient was obtained using Taylor-Aris diffusion process. The data set is classed as ADME. The conditions noted are these: E. coli cells. An outline of the steps: as §1
For data set [3], the system named is Escherichia coli. In words: Observed diffusion coefficient in organic solvent for Escherichia coli. In kind it is ADME, organism-based. More on the design: unit not given here. An outline of the steps:
as §1

In data set [4] the test system is Escherichia coli. The data set is described as follows: Potency against Escherichia coli was determined microcalorimetrically at the dose of 2.619 uMol/L. In kind it is functional, organism-based.

`O=C(NNC(=O)c1ccccc1)c1ccccc1` came in with a DW in the data set with Escherichia coli [1] of 9.94. Further, the logP in data set [2] is -1.09. This compound also yielded a Dobs in the data set on Escherichia coli [3] of 9.2. This compound also returned a Log D50 in the data set with Escherichia coli [4] of 2.28.
For `Cc1ccc(C(=O)NNC(=O)c2ccccc2)cc1` the same measures were 12.24, -0.956, 11.02 and 2.54.
In turn, `CCCCCc1ccc(C(=O)NNC(=O)c2ccccc2)cc1` yielded a DW in the data set on Escherichia coli [1] of 21.15. Besides, the logP in data set [2] was -0.652. The Dobs in the data set with Escherichia coli [3] is 17.3. Besides, in the data set on Escherichia coli [4], the Log D50 was 3.05.
On to `COc1ccc(C(=O)NNC(=O)c2ccccc2)cc1`, for which, in the data set with Escherichia coli [1], the DW amounted to 9.86. The logP in data set [2] is -1. The Dobs in the data set on Escherichia coli [3] stood at 8.98. This compound showed a Log D50 in the data set on Escherichia coli [4] of 2.6.
Consider `O=C(NNC(=O)c1ccc([N+](=O)[O-])cc1)c1ccccc1`, for which, in the data set on Escherichia coli [1], the DW is listed as 10.879. Further, in data set [2], the logP was -1.14. Further, the Dobs in the data set with Escherichia coli [3] is given as 10.15. In the data set on Escherichia coli [4], this compound displayed a Log D50 of 2.38.
The compound `O=C(NNC(=O)c1ccc(Br)cc1)c1ccccc1` showed a DW with Escherichia coli [1] of 13.47. Further, the logP in data set [2] was -0.879. In the data set with Escherichia coli [3], this compound gave a Dobs of 11.9. This compound showed a Log D50 with Escherichia coli [4] of 2.73.
For `O=C(NNC(=O)c1ccc(-c2ccccc2)cc1)c1ccccc1` the same measures were 16.98, -0.787, 14.6 and 3.24.
For `CC(C)(C)c1ccc(C(=O)NNC(=O)c2ccccc2)cc1` the same measures were 17.5, -0.799, 15.1 and 3.21.
